Measurements collected from several papers.
Compare with care: the assays were run in different laboratories.
Cell line: HCT-116
Effect on: cell growth or viability

| Structure (SMILES) | method | time | setting | IC50 [nM] |
| --- | --- | --- | --- | --- |
| COc1ccc(-c2cc(-c3ccc(OC)cc3)c3c(=O)n(C)c(=O)n(C)c3n2)cc1 | MTT | 48 h | – | 11600 |
| Cc1nc(Nc2ccc3c(c2)/C(=C/c2ccccc2)C(=O)N3C)c2ccccc2n1 | MTT | – | – | 21400 |
| Cc1nc2ccc(CN(C)c3ccc(C(=O)N[C@@H](CCC(=O)O)C(=O)O)s3)cc2c(=O)[nH]1 | MTT | 48 h | – | 1070 |
| Cc1nc(NC(=O)N2CCC[C@H]2C(N)=O)sc1-c1ccnc(C(C)(C)C(F)(F)F)c1 | MTT | – | – | 4340 |
| COc1nc(NCc2cn(-c3ccc(C(N)=O)cc3)nn2)nc(OC)n1 | MTT | 72 h | – | 79.7 |
| Cc1ccc(-c2cc(-c3ccc(Cl)cc3)c3c(=O)[nH]c(=O)[nH]c3n2)cc1 | MTT | 48 h | – | 5440 |
| COc1nc(NCc2cn(-c3ccc(NC(=O)c4ccc(C(F)(F)F)cc4)cc3)nn2)nc(OC)n1 | MTT | 72 h | – | 39.9 |
| C=C(F)C(=O)N1CCN(c2nc(OC[C@@H]3CCCN3C)nc3c2CCN(c2cccc4cccc(Cl)c24)C3)C[C@@H]1CC#N | ATP luminescence | – | 3D culture | > 1000 |
| COc1nc(NCc2cn(-c3ccc(NC(=O)c4ccc(Br)cc4)cc3)nn2)nc(OC)n1 | MTT | 72 h | – | 56.6 |
| Cc1nc(N(Cc2ccccc2)c2ccc3c(c2)/C(=C/c2ccccc2)C(=O)N3Cc2ccccc2)c2ccccc2n1 (mixture of isomers) | MTT | – | – | 980 |
